High-throughput results (PubChem)
Shown are actives, neighbours in structure and some others; about 2% of the full set was active somewhere.
FLuc inh counter – firefly luciferase enzyme inhibitors, primary screen, artefact control for luciferase-based inhibitor screens, biochemical, luminescence, ATPLite; 10 min; inhibition, % at 10 µM; 200,000 compounds, 1.5% hits;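 active = inhibition above about 50% when tested at 10 µM, limit read from the data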
Target sequence (P08659 whole entry, looked up): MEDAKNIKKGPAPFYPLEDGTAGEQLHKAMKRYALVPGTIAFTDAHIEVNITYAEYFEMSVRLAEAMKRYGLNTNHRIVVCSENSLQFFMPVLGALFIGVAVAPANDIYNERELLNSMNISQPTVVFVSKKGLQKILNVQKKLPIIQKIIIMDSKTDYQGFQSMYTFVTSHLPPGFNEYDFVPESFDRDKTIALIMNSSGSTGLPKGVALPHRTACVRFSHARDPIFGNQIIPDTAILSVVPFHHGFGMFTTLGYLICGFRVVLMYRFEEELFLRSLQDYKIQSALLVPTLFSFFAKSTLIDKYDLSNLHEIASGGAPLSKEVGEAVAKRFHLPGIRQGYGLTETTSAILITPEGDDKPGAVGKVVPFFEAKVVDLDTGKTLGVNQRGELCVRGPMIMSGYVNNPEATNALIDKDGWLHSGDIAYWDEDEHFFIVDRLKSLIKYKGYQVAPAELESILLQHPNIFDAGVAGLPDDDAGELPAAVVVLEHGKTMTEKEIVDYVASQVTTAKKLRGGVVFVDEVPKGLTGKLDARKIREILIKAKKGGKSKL
HSP90 refold inh – HSP90 inhibitors, primary screen, cell lysate, luminescence; Heat shock protein HSP 90 (rabbit reticulocyte lysate; luciferase refolding); Rabbit reticulocyte lysate, luciferase refolding luminescence, 3 h; inhibition, % at 5.6 µM; 290,000 compounds, 0.91% hits;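 active = inhibition above the screen-wide mean plus 3 SD, computed separately per campaign, cut at about 16% in these data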;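 note: 0% = DMSO wells and 100% = 60 µM geldanamycin wells; inhibitors lower the luminescence because luciferase stays unfolded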
FLuc act counter – FLuc activators, initial screening, artefact control for FLuc-dependent activation tests, biochemical, ATPlite luminescence. activation factor at 10 µM. 200,000 tested, under 10 active. ATPlite luciferase biochemical, 10 min; 0 = ATP-free wells, 1 = DMSO control;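 active = luciferase activation factor, scaled between plate controls, of at least 2 with compound at 10 µM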
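Material: Luciferase/luciferin reagent mix | Doses: Test compounds dosed from 2 mM stocks in 100% DMSO | Timing: 10 min incubation after luciferase reagent addition, room temperature | Measured by: Luminescence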
TRAIL sens C8 – viability loss with TRAIL in NB7+C8 cells, primary screen, TRAIL sensitizer project, cell-based, ATPlite luminescence; 360,000 compounds, 1% hits; inhibition (viability loss, TRAIL sensitization), % at 10 µM; AID 624354, 2012;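 active = compounds causing at least 50% loss of cell viability in the single-dose screen, relative to plate controls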
PPC-1+TRAIL kill – compounds killing PPC-1 cancer cells with TRAIL present, primary screen, TRAIL potentiator project, ATPLite luminescence, uHTS; PPC-1 cells + TRAIL, ATPLite viability luminescence; cell killing (% activity), % at 4 µM or 5 µM; 220,000 compounds, 0.41% hits;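 active = cell killing above 50% in the first pass at 4 µM, then a duplicate retest at 5 µM averaging 50% or more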;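 note: plate controls were cells with TRAIL plus DMSO for no effect and medium-only wells lacking cells for full effect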
HSP90 confirm – HSP90 inhibitors, confirmation, cell lysate, luminescence | 2,300 compounds, 64% hits | shares compounds with HSP90 refold inh | inhibition, % at 5.9 µM | rabbit reticulocyte lysate, luciferase refolding luminescence, 3 h; in the data active = inhibition above about 18%;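 note: 0% = vehicle wells and 100% = reference inhibitor wells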
FLuc counter – firefly luciferase inhibitors, HSP90 counter-screen, confirmation, artefact control for HSP90 inhibitor project, biochemical, luminescence, triplicate. shares compounds with HSP90 refold inh. purified native firefly luciferase. inhibition, % at 5.9 µM. 2,300 compounds, 48% hits. AID 1847, 2009;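 active = inhibition above the mean inhibition of all tested sample wells plus 3 SD, cut at about 10% in these data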;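 note: 0% = DMSO with luciferase and 100% = wells lacking luciferase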
The depositor's hits bear a star; . = no result shown.

SMILES | FLuc inh counter | HSP90 refold inh | FLuc act counter | TRAIL sens C8 | PPC-1+TRAIL kill | HSP90 confirm | FLuc counter
CC(C)(C)c1ccc(S(=O)(=O)NC(=O)C2(C)CCN2C(=O)C2CC2)cc1 (stereo unspecified) | . | . | . | -7 | . | . | .
Cc1oc(-c2ccc3c(c2)OCCO3)cc1C(=O)NC(Cc1ccccc1)C(=O)O (stereo unspecified) | 5 | 39* | 1 | 3 | 18 | 65* | 18*
COc1ccc(CC(=O)NC(C)c2ccc(S(N)(=O)=O)cc2)cc1S(=O)(=O)N1CCOCC1 (stereo unspecified) | . | -1 | . | -7 | . | . | .
O=C1NC[C@H](Cc2ccccc2)N(C[C@@H]2CCCN2C[C@H](Cc2ccccc2)N2C[C@H](Cc3ccc(O)cc3)N(CCc3ccccc3)C(=O)C2=O)C1=O | . | . | . | 17 | . | . | .
c1csc(CNc2ccc3c(c2)OCCO3)c1 | 9 | 31* | 0.9 | 2 | -1 | 21* | 15*
COc1cccc(C(C)(O)c2nc(/C=C/c3ccccc3)cs2)c1 (stereo unspecified) | . | . | . | 6 | . | . | .
COc1cc(/C=N/Nc2ccc(Cl)c(C(=O)O)c2)ccc1OC(=O)c1ccco1 | 4 | 32* | 1 | -9 | 29 | 71* | -18
O=C(NCCN1C(=O)S/C(=C\c2ccc(Cl)c(Cl)c2)C1=O)c1cnccn1 | -8 | -4 | 1.1 | 1 | 31 | . | .
NNC(=O)CNC(c1ccccc1)c1cc(Br)ccc1N (stereo unspecified) | . | 58* | . | 1 | 12 | -2 | -5
O=C1CCNc2ccc(-c3ccccc3)cc21 | 4 | -2 | 1 | -24 | 6 | . | .
NNC(=O)c1cccc(COc2ccccc2Br)c1 | 37 | 39* | 0.6 | 10 | -4 | 36* | 9.8*
Cc1cccc(NC(=O)c2cccnc2)c1 | 2 | 2 | 1 | -3 | 10 | . | .
O=C(COc1ccc(Cl)cc1)NCc1nnc(SCC(=O)Nc2ccccc2)o1 | -2 | 37* | 1 | 3 | -13 | -1 | -6
CCOC(=O)c1csc(NC(=O)c2ccc3c(c2)OCCO3)n1 | . | 57* | . | 29 | . | 84* | -12
Cc1nc(NC(=O)c2ccccc2)sc1-c1csc(NCc2ccco2)n1 | -1 | 48* | 1 | 2 | 12 | 29* | -13
Cc1cccc(-n2ncc3c(N(CCO)CCO)ncnc32)c1 | 20 | -4 | 0.8 | 4 | 17 | . | .
COC1OC2COC(c3ccccc3)OC2C2OC(c3ccccc3)OC12 (stereo unspecified) | . | . | . | -3 | . | . | .
O=C(O)c1cc(N/N=C/c2ccc3c(c2)OCO3)ccc1Cl | 21 | 47* | 0.8 | -3 | 17 | 83* | 54*
Cc1ccc(-c2cc(C(=O)NCc3ccc4c(c3)OCO4)no2)cc1 | 2 | 2 | 1 | 9 | 9 | . | .
COCCn1c(SCC(=O)N2CCC(C)CC2)nc2ccccc2c1=O | -12 | 5 | 1.1 | -1 | -3 | . | .
CCOc1ccc(NC(=O)Cc2ccccc2)c([N+](=O)[O-])c1 | -1 | -2 | 1 | -4 | 7 | . | .
COc1ccccc1C(=O)Nc1ccc2c(c1)n(C)c(=O)n2C | . | 4 | . | -8 | . | . | .
Cc1ccc2c(c1)c(N=Nc1cccc(C(=O)O)c1)c(O)n2C | -3 | 0 | 1 | 2 | -1 | . | .
COC(=O)c1ccc(/C=N/Nc2nc(-c3ccccc3)cs2)cc1 | 2 | 1 | 1 | -10 | 18 | . | .
O=C(Nc1cccc(O)c1)c1noc2c1CCCCC2 | 86* | 60* | 0.1 | 60* | -2 | 69* | 57*
SMILES | FLuc inh counter | HSP90 refold inh | FLuc act counter | TRAIL sens C8 | PPC-1+TRAIL kill | HSP90 confirm | FLuc counter
COc1ccc(S(=O)(=O)N2CCC(C(=O)NCCC(=O)NCc3cccnc3)CC2)cc1 | . | . | . | -17 | . | . | .
OC[C@@H]1CN(Cc2ccco2)C[C@H](n2cnc3c(NCc4ccc(F)cc4)ncnc32)O1 | . | . | . | 3 | . | . | .
COc1cc(Cl)ccc1OCc1cc(C(=O)N2CCN(C3CCCCC3)CC2)no1 | . | . | . | 1 | . | . | .
CCC(C)c1ccc(OCc2ccc(C(=O)OC)o2)cc1 (stereo unspecified) | . | 26* | . | -3 | -5 | 65* | -22
N/C(=N\OC(=O)/C=C/c1ccccc1)c1ccncc1 | 35 | 0 | 0.7 | -8 | . | . | .
COc1ccc(C(=O)Nn2c(SCC(=O)N3CCC(C)CC3)nc3ccccc3c2=O)cc1 | 75* | 73* | 0.2 | 52* | 49 | 71* | 67*
Cc1ccccc1NC(=O)c1ccc(N/N=C/c2ccccc2O)c([N+](=O)[O-])c1 | -1 | 4 | 1 | 41 | 12 | . | .
COc1ccc(C(=O)NC2CCN(C(=S)Nc3cc(C)cc(C)c3)CC2)cc1 | -5 | 1 | 1 | -8 | 15 | . | .
COc1cccc(CN2CCC2(C)C(=O)Nc2ccc3c(c2)OCO3)c1F (stereo unspecified) | . | . | . | 8 | . | . | .
C=CCOc1ccccc1CNc1ccc2c(c1)OCCO2 | 74* | 67* | 0.3 | 59* | 39 | 73* | 69*
COc1ccc(OC)c(NC(=O)c2[nH]c(C)c(C(C)=O)c2C)c1 | -4 | 27* | 1 | -5 | 19 | -2 | -4
CC(C)(C)c1ccc(C(=O)N2CCN(Cc3ccccc3)CC2)cc1 | . | 22* | . | 3 | . | -3 | -17
Cc1noc(C)c1NC(=O)Nc1ccc2c(c1)C(=O)N([C@H](C)CO)C[C@@H](C)[C@@H](CN(C)S(=O)(=O)c1cn(C)cn1)OCCCC[C@H](C)O2 | . | . | . | -18 | . | . | .
CC(c1ccco1)N(C(=O)COc1ccc(Cl)cc1)c1ccccn1 (stereo unspecified) | 11 | 20* | 0.9 | 15 | 21 | 0 | -10
COC(=O)[C@@]1(Cc2ccc(OC)cc2)[C@H]2c3cc(C(=O)N(C)C)n(CCSCCO)c3C[C@H]2CN1C(=O)c1ccccc1 | -2 | 1 | 1 | -4 | 25 | . | .
Cc1oc(C(=O)O)cc1COc1ccc2c3c(c(=O)oc2c1)CCC3 | 7 | 19* | 0.9 | 2 | -2 | 8 | -15
CNC1=C(N(C(C)=O)c2ccc(Br)cc2)C(=O)c2ccccc2C1=O | 1 | 63* | 1 | 92* | 68* | 12 | -7
COc1ccc(OCC(=O)Nc2nccs2)cc1 | 75* | 31* | 0.2 | 48 | 48 | 60* | 39*
Nc1nc(-c2ccco2)c(-c2ccco2)s1 | -4 | 20* | 1 | -2 | 19 | 0 | -3
CCCCN(C(=O)c1cccc(-n2cnnn2)c1)c1c(N)n(CCCC)c(=O)[nH]c1=O | . | . | . | -9 | . | . | .
O=C(Nc1ccc2ccccc2c1)c1ccc(Cl)cc1 | . | 23* | . | 57* | . | 37* | 17*
COc1ccc(OC)c(N/C=C/C(=O)c2ccccc2)c1 | . | 70* | . | 91* | . | 92* | 84*
